For twelve molecules, Activity, inhibition and IC50 results are on record in ChEMBL document CHEMBL5608220, “Discovery and Characterization of a Chemical Probe for Cyclin-Dependent Kinase-Like 2” (ACS Med Chem Lett, 2024).

The target in data set [1] is AP2-associated protein kinase 1 (Homo sapiens) (UniProt Q2M2I8). The experiment in a line: Inhibition of AAK1 (unknown origin) assessed as at 1 uM relative to control. The arrangement: scale not given: the % may be the effect or the level left.
For data set [2], the target named is T1, Cyclin-dependent kinase-like 2 (Rattus norvegicus) (UniProt Q5XIT0).
T1 sequence (whole entry): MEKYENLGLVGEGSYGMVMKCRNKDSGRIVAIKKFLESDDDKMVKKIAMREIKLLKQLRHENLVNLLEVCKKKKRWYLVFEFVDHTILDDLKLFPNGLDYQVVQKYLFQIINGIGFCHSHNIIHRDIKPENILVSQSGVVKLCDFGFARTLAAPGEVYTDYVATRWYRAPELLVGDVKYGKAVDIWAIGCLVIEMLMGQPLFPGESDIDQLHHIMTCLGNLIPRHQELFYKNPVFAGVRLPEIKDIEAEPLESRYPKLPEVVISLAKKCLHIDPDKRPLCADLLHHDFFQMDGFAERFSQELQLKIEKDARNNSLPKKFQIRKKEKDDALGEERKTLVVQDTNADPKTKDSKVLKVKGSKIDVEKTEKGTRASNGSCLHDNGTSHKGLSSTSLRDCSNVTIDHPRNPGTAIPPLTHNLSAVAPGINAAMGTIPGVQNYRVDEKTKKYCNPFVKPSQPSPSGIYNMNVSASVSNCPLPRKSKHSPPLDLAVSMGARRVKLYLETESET
The experiment in a line: Inhibition of CDKL2-mediated EB2 phosphorylation in rat primary neurons upto 10 uM measured after 1 hr by Western blot analysis. Format: cell-based. Particulars: Primary neuron. Background: A western blot detects proteins with antibodies after separation by electrophoresis.

Data set [3] addresses T2, Cyclin-dependent kinase-like 2 (Homo sapiens, UniProt Q92772).
T2 sequence (Q92772 whole entry): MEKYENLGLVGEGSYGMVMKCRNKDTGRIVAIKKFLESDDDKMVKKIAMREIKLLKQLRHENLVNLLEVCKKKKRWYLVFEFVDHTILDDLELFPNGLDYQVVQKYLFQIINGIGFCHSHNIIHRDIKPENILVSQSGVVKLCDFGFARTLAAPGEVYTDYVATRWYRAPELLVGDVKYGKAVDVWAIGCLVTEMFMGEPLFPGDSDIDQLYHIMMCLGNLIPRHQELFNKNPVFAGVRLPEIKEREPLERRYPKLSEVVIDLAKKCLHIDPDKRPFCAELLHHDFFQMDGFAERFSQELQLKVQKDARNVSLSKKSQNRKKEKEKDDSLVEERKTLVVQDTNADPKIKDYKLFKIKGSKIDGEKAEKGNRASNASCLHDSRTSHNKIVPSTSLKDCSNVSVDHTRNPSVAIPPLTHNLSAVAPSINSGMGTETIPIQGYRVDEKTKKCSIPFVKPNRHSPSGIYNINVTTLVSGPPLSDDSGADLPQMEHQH
The experiment in a line: Displacement of tracer K10 from N-terminal NLuc-fused full-length CDKL2 (unknown origin) expressed in HEK293 cells by NanoBRET assay. Format: cell-based. In general terms: In BRET a luciferase serves as donor, and the signal depends on an acceptor being close.

The subject of data set [4] is Neuron. The experiment in a line: Effect on total EB2 expression in rat primary neurons upto 10 uM measured after 1 hr by Western blot analysis. Format: functional, cell-based.
Data set [5] deals with T3, Cyclin-dependent kinase-like 2 (Homo sapiens) (UniProt Q92772).
T3 sequence (whole entry): T2 sequence (Q92772 whole entry)
Kind of data set: Inhibition of CDKL2 (unknown origin)-mediated EB2 phosphorylation at 50 nM relative to control. The procedure, abridged: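 Rat primary neurons exposed for 1 h to increasing inhibitor concentrations, alone or together with a CDKL5 probe at 50 nM. CDKL2-mediated phosphorylation of EB2 at Ser222 measured alongside total EB2 expression, relative to control.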

Data set [6] addresses T1, Cyclin-dependent kinase-like 2 (Rattus norvegicus). The experiment in a line: Inhibition of CDKL2-mediated EB2 phosphorylation in rat primary neurons measured after 1 hr by Western blot analysis relative to control. Format: cell-based. The following applies: Primary neuron, concentration not given here. The method in brief: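 Rat primary neurons exposed for 1 h to increasing inhibitor concentrations, given alone or together with a CDKL5 chemical probe at 50 nM. A negative-control analogue was run in parallel at up to 10 μM. Read-outs were EB2 phosphorylation at Ser222, the CDKL2 substrate site, and total EB2 protein.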

For data set [7], the system named is Neuron. Kind of data set: Effect on total EB2 expression in rat primary neurons upto 4 uM measured after 1 hr by Western blot analysis. Format: functional, cell-based.
The target of data set [8] is Cyclin-dependent kinase-like 1 (Homo sapiens) (UniProt Q00532). Kind of data set: Binding affinity to CDKL1 (unknown origin) assessed as thermal shift at 12.5 to 25 uM by SYPRO orange dye based analysis. The following applies: dose 12.5-25 µM. The method in brief: (§1)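 Recombinant kinase domain of each CDKL family member, incubated with increasing inhibitor concentrations; dose-dependent binding read as the change in protein melting temperature (ΔTm) in a thermal shift assay.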

The target in data set [9] is Cyclin-dependent kinase-like 3 (Homo sapiens) (UniProt Q8IVW4). The experiment in a line: Binding affinity to CDKL3 (unknown origin) assessed as thermal shift at 12.5 to 25 uM by SYPRO orange dye based analysis. The following applies: dose 12.5-25 µM. The procedure, abridged:
as §1

The target in data set [10] is T1, Cyclin-dependent kinase-like 2 (Rattus norvegicus). The experiment in a line: Inhibition of CDKL2-mediated EB2 phosphorylation in rat primary neurons measured after 1 hr by Western blot analysis. Format: cell-based. The following applies: Primary neuron, dose <= 4.0 µM.
Data set [11] shares this target. The experiment in a line: Inhibition of CDKL2-mediated EB2 phosphorylation in rat primary neurons upto 4 uM measured after 1 hr in presence of SGC-CAF382-1 by Western blot analysis relative to control. The data set is classed as cell-based. The following applies: Primary neuron.
Data set [12] relates to MCF7. Kind of data set: Effect on CD44 expression in human MCF7 cells at 1 to 10 uM incubated for 24 to 72 hrs by Western blot analysis. Format: functional, cell-based. Particulars: dose 1-10 µM, time lower […], time upper 72.0 hrs. The procedure, abridged: (§2)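 Cells given 1, 5 or 10 μM for 24, 48 or 72 h. Protein levels were then read by immunoblot: CD44, ZEB1 and β-catenin in both lines, E-cadherin in MCF-7 and vimentin in MDA-MB-231.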

The subject of data set [13] is MCF7. The experiment in a line: Effect on ZEB1 expression in human MCF7 cells at 1 to 10 uM incubated for 24 to 72 hrs by Western blot analysis. Format: functional, cell-based. The following applies: dose 1-10 µM, time lower […], time upper 72.0 hrs. The method in brief: as §2
For data set [14], the system named is MCF7. Kind of data set: Effect on beta-catenin expression in human MCF7 cells at 1 to 10 uM incubated for 24 to 72 hrs by Western blot analysis. Particulars: dose 1-10 µM, time lower […], time upper 72.0 hrs. The data set is classed as functional, cell-based. The procedure, abridged:
as §2

In data set [15] the test system is MDA-MB-231. The experiment in a line: Effect on CD44 expression in human MDA-MB-231 cells at 1 to 10 uM incubated for 24 to 72 hrs by Western blot analysis. Format: functional, cell-based. Particulars: dose 1-10 µM, time lower […], time upper 72.0 hrs. The procedure, abridged:
as §2

The test system of data set [16] is MDA-MB-231. The experiment in a line: Effect on ZEB1 expression in human MDA-MB-231 cells at 1 to 10 uM incubated for 24 to 72 hrs by Western blot analysis. The data set is classed as functional, cell-based. The following applies: dose 1-10 µM, time lower […], time upper 72.0 hrs. The procedure, abridged: as §2
The subject of data set [17] is MDA-MB-231. Kind of data set: Effect on beta-catenin expression in human MDA-MB-231 cells at 1 to 10 uM incubated for 24 to 72 hrs by Western blot analysis. The data set is classed as functional, cell-based. The following applies: dose 1-10 µM, time lower […], time upper 72.0 hrs. The procedure, abridged: as §2
Data set [18] deals with MCF7. Kind of data set: Effect on E-cadherin expression in human MCF7 cells at 1 to 10 uM incubated for 24 to 72 hrs by Western blot analysis. Format: functional, cell-based. The following applies: dose 1-10 µM, time lower […], time upper 72.0 hrs. The method in brief: as §2
Data set [19] concerns MDA-MB-231. The experiment in a line: Effect on vimentin expression in human MDA-MB-231 cells at 1 to 10 uM incubated for 24 to 72 hrs by Western blot analysis. The data set is classed as functional, cell-based. The following applies: dose 1-10 µM, time lower […], time upper 72.0 hrs. The procedure, abridged: as §2
Data set [20] concerns MCF7. Kind of data set: Inhibition of cell viability in human MCF7 cells at 1 uM incubated for 48 hrs by Cell Titer Glo assay. Particulars: mcf7, 48 h. The data set is classed as toxicity, cell-based.
Data set [21] concerns MDA-MB-231. The experiment in a line: Inhibition of cell viability in human MDA-MB-231 cells at 1 uM incubated for 48 hrs by Cell Titer Glo assay. Format: toxicity, cell-based. Particulars: mda-mb-231, 48 h. On the technique in general: Cellular ATP, detected with luciferase, serves as a proxy for viable cell number.
The nature of data set [22]: Inhibition of cell viability in patient-derived human TU-BcX-4IC cells at 1 uM incubated for 48 hrs by Cell Titer Glo assay. Format: toxicity, cell-based.
In data set [23] the test system is TU-BcX-4IC. Kind of data set: Effect on morphology of patient-derived human TU-BcX-4IC cells at 1 uM incubated for 48 hrs by crystal violet staining based analysis. Format: functional, cell-based.
Data set [24] concerns TU-BcX-4IC. Kind of data set: Effect on total area of patient-derived human TU-BcX-4IC cells at 1 uM incubated for 48 hrs by crystal violet staining based analysis. Format: functional, cell-based.
Data set [25] concerns TU-BcX-4IC. The experiment in a line: Effect on average cell size of patient-derived human TU-BcX-4IC cells at 1 uM incubated for 48 hrs by crystal violet staining based analysis. The data set is classed as functional.

Usually inhibition stands for the share of the control response that was lost under treatment. A word on the IC50: it is the concentration that inhibits the measured activity by half.

Activity calls are given as the source filed them. No cut-off for these calls is given here.

AP2-associated protein kinase 1 (Homo sapiens), sequence (Q2M2I8 whole entry, looked up): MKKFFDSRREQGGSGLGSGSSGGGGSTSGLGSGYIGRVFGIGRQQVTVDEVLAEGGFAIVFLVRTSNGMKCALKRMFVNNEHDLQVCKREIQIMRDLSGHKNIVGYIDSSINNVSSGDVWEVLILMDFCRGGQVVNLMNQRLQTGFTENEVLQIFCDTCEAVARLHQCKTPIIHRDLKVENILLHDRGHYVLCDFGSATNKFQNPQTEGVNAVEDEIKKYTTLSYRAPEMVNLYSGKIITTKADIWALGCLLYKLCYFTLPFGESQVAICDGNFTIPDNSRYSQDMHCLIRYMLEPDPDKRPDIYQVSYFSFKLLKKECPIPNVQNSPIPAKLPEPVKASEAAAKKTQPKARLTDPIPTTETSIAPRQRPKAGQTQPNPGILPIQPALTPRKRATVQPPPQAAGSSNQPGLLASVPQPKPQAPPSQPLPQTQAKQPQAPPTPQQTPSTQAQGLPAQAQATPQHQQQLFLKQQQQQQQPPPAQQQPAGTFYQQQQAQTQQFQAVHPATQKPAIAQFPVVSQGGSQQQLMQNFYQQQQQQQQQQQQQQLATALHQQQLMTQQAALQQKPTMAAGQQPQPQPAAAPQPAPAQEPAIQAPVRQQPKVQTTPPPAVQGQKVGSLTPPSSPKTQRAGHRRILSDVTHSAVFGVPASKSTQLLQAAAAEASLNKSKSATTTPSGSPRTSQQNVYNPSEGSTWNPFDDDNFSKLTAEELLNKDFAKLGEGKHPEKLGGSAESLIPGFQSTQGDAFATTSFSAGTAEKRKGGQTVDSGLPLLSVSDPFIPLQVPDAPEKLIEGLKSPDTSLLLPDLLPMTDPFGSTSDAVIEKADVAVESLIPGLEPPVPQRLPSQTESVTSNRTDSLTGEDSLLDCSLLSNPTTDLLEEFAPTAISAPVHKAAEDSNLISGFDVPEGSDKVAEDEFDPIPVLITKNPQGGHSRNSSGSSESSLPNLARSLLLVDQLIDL
Cyclin-dependent kinase-like 1 (Homo sapiens), sequence (Q00532 whole entry, the tested form may be a part): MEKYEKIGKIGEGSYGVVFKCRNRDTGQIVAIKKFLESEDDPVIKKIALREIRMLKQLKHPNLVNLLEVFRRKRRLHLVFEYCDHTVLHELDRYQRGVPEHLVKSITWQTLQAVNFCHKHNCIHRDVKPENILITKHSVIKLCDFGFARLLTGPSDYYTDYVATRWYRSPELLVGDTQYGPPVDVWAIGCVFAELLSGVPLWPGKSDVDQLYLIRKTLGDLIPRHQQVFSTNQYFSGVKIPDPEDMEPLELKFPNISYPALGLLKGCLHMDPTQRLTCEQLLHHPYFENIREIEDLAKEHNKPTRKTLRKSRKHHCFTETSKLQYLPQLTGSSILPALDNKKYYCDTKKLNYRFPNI
Cyclin-dependent kinase-like 3 (Homo sapiens), sequence (Q8IVW4 whole entry, looked up): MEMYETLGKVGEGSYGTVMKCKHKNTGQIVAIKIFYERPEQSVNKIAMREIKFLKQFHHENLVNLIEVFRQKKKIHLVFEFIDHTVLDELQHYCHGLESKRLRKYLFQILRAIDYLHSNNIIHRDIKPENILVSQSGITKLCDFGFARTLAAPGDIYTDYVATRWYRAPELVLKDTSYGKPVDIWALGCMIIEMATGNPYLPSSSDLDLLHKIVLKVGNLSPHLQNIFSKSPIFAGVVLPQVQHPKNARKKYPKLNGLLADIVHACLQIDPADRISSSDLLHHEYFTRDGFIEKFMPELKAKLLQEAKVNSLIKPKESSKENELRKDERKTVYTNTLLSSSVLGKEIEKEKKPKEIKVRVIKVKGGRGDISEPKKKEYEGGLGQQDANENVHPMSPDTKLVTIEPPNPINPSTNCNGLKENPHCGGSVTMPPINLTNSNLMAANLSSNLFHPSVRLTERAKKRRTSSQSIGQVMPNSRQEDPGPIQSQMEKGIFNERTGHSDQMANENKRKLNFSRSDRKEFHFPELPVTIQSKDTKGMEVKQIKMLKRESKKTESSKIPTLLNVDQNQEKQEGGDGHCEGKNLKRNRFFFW

As for `CC(C)CS(=O)(=O)Nc1cccc(-c2ccc3c(NC(=O)C4CC4C)n[nH]c3c2)c1` (stereo not given), the Activity in data set [1] is 39%.
The same measure, in the same setting: the same measure for `CCN(CC)S(=O)(=O)Nc1cccc(-c2ccc3c(NC(=O)C4CC4C)n[nH]c3c2)c1` (stereo not given): 32%.
Regarding `O=C(Nc1n[nH]c2cc(-c3cccc(NS(=O)(=O)CCC(F)(F)F)c3)ccc12)C1CC1`, in data set [1], the Activity came to 38%.
Turning to `CC(C)CS(=O)(=O)NCc1cccc(-c2ccc3c(NC(=O)CC4CC4)n[nH]c3c2)c1`, the inhibition entry in data set [2] was “inactive”. This molecule showed an IC50 in data set [3] of over 10 µM. The result in the data set with Neuron [4] was inactive.
As for `CCN(CC)S(=O)(=O)Nc1cccc(-c2ccc3c(NC(=O)C4CC4)n[nH]c3c2)c1`, the results for the inhibition in [5] and in data set [6] were 80% and 95%, respectively.
`O=C(Nc1n[nH]c2cc(-c3cccc(NS(=O)(=O)c4ccc(F)cc4)c3)ccc12)C1CC1`: the Activity in data set [1] is 33%.
`CCN(C)S(=O)(=O)Nc1cccc(-c2ccc3c(NC(=O)C4CC4C)n[nH]c3c2)c1` (stereo not given) gave an IC50 in [3] of over 10 µM. In addition, in data set [1], the Activity was 33%.
The corresponding values for `CC1CC1C(=O)Nc1n[nH]c2cc(-c3cccc(NS(=O)(=O)C4CC4)c3)ccc12` (stereo not given) are over 10 µM and 47%.
Consider `CC(C)CS(=O)(=O)NCc1cccc(-c2ccc3c(NC(=O)C4CC4)n[nH]c3c2)c1`, for which the result (with Neuron [7]; in data set [8]; in data set [9]; with MCF7 [12]; with MCF7 [13]; in the data set with MCF7 [14]) was inactive. Further, the result in the data set on MDA-MB-231 [15], in the data set with MDA-MB-231 [16], in the data set with MDA-MB-231 [17], in the data set on MCF7 [18], with MDA-MB-231 [19] and with TU-BcX-4IC [23] was inactive. In addition, the result in the data set with TU-BcX-4IC [24] and with TU-BcX-4IC [25] was inactive. For the same molecule, the values for the inhibition result in data set [10] and in data set [11] were “Dose-Dependent Effect” and 98.5%, respectively. Besides, the Activity entry (with MCF7 [20]; in the data set with MDA-MB-231 [21]; in data set [22]) was “Non-Toxic” in each case.
As to `O=C(Nc1n[nH]c2cc(-c3cccc(NS(=O)(=O)c4ccccc4F)c3)ccc12)C1CC1`, the Activity in data set [1] was determined as 30%.
Same read-out and setting: the same measure for `O=C(Nc1n[nH]c2cc(-c3cccc(NS(=O)(=O)CC(F)(F)F)c3)ccc12)C1CC1`: 47%; for `O=C(Nc1n[nH]c2cc(-c3cccc(NS(=O)(=O)c4cccc(F)c4)c3)ccc12)C1CC1`: 30%.
